Measured values from ChEMBL document CHEMBL1125400, “Synthesis and antibacterial activity of some novel 6-methyl- and 6-propenyl-substituted carbapenems” (J Med Chem, 1992).
Values after ≈ are worked out from the molar mass of the structure shown. Values joined by “and” are separate entries in the source; they are usually repeats but may differ in a detail not shown here. Identical values can stand only once.

Legend:
Staphylococcus aureus = experiment: In vitro antibacterial activity against Staphylococcus aureus (A9537); format: functional
Method in brief: (§1)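 Broth microdilution MIC in Nutrient Broth with a final inoculum of 5.0 × 10^5 CFU/mL. Trays incubated 18 h at 35 °C. MIC taken as the lowest antibiotic concentration inhibiting bacterial growth, in µg/mL.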

Enterobacter cloacae = experiment: In vitro antibacterial activity against Enterobacter cloacae (A9659); format: functional; method in brief: as §1
Providencia rettgeri [1] = experiment: In vitro antibacterial activity against Providencia rettgeri (A22424); format: functional; method in brief: as §1
[2] = Half-life by UV spectrophotometry; format: ADME; settings: for half-life: read-out: Stability (converted)
Method in brief: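 Chemical stability in solution: about 10^-4 M compound in 0.07 M phosphate buffer, pH 7.4, held at 37 °C. Decay followed by UV spectrophotometry; half-life reported in hours.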

Enterococcus faecalis = experiment: In vitro antibacterial activity against Streptococcus faecalis (A20688); format: functional
Method in brief: (§2)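 Streptococcal MIC by broth microdilution in Todd-Hewitt Broth with a final inoculum of 5.0 × 10^5 CFU/mL. Trays incubated 18 h at 35 °C. Endpoint is the lowest concentration preventing growth, in µg/mL.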

Pseudomonas aeruginosa [3] = experiment: In vitro antibacterial activity against Pseudomonas aeruginosa (A9843); format: functional; method in brief: as §1
Escherichia coli [4] = experiment: In vitro antibacterial activity against Escherichia coli (A15119); format: functional; method in brief: as §1
Proteus vulgaris = experiment: In vitro antibacterial activity against Proteus vulgaris (A21559); format: functional; method in brief: as §1
Klebsiella pneumoniae [5] = experiment: In vitro antibacterial activity against Klebsiella pneumoniae (A9664); format: functional; method in brief: as §1
Streptococcus pyogenes = experiment: In vitro antibacterial activity against Streptococcus pyogenes (A9604); format: functional; method in brief: as §2
Escherichia coli [6] = experiment: In vitro evaluation for the antibacterial activity […] in e) Escherichia coli (A15119); format: functional
Mus musculus = experiment: Protective dose when administered orally for 50 percent of the mice tested. Mice were treated twice, at 0 and 2 hour after infection with Escherichia coli; format: functional; settings: po, read-out: PD50
Method in brief: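 Mice infected with E. coli and given test agent orally twice, at 0 and 2 h after infection. PD50 is the dose protecting 50% of animals, expressed as mg/kg per dose.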

Streptococcus pneumoniae = experiment: In vitro antibacterial activity against Streptococcus pneumoniae (A9585); format: functional; method in brief: as §2
Providencia rettgeri [7] = experiment: IIn vitro antibacterial activity against Providencia rettgeri (A22424); format: functional; method in brief: as §1
Klebsiella pneumoniae [8] = experiment: In vitro evaluation for the antibacterial activity […] in Klebsiella pneumoniae (A9664); format: functional
Pseudomonas aeruginosa [9] = experiment: In vitro evaluation for the antibacterial activity […] in Pseudomonas aeruginosa (A9843); format: functional
[10] = Providencia rettgeri, read-out: MIC
[11] = Pseudomonas aeruginosa, read-out: MIC
[12] = Streptococcus pyogenes, read-out: MIC

MIC (Providencia rettgeri [1]; [10])	MIC (Escherichia coli [4])	MIC (Pseudomonas aeruginosa [9])	MIC (Streptococcus pyogenes)	MIC (Providencia rettgeri [1])	Stability [2]	MIC (Pseudomonas aeruginosa [3])	SMILES	MIC (Staphylococcus aureus)	MIC (Enterobacter cloacae)	half-life [2]	MIC (Enterococcus faecalis)	MIC (Pseudomonas aeruginosa [3]; [11])	MIC (Proteus vulgaris)	MIC (Klebsiella pneumoniae [5])	MIC (Streptococcus pyogenes; [12])	MIC (Escherichia coli [6])	ED50 (Mus musculus)	MIC (Streptococcus pneumoniae)	MIC (Providencia rettgeri [7])	MIC (Klebsiella pneumoniae [8])
64 µg/mL (≈ 152 µM)	32 µg/mL (≈ 75.9 µM)						C[C@H]1C(SCc2ccccn2)=C(C(=O)O)N2C(=O)[C@H](/C=C/CNc3ccccc3)[C@@H]12	0.25 µg/mL (≈ 0.593 µM)	64 µg/mL (≈ 152 µM)	35 h	> 64 µg/mL	64 µg/mL (≈ 152 µM)	64 µg/mL (≈ 152 µM)	64 µg/mL (≈ 152 µM)						
							C[C@H]1C(SCc2cccnc2)=C(C(=O)O)N2C(=O)[C@H](CO)[C@@H]12	0.008 µg/mL (≈ 0.025 µM)	0.06 µg/mL (≈ 0.187 µM)	45 h	4 µg/mL (≈ 12.5 µM)	125 µg/mL (≈ 390 µM)	0.13 µg/mL (≈ 0.406 µM)		0.004 µg/mL (≈ 0.0125 µM)	0.016 µg/mL (≈ 0.0499 µM)	7 mg/kg	0.002 µg/mL (≈ 0.00624 µM)	0.5 µg/mL (≈ 1.56 µM)	0.06 µg/mL (≈ 0.187 µM)
16 µg/mL (≈ 46.2 µM)	8 µg/mL (≈ 23.1 µM)						C[C@H]1C(SCc2ccccn2)=C(C(=O)O)N2C(=O)[C@H](/C=C/CO)[C@@H]12	1 µg/mL (≈ 2.89 µM)	32 µg/mL (≈ 92.4 µM)	21 h	125 µg/mL (≈ 361 µM)	125 µg/mL (≈ 361 µM)	8 µg/mL (≈ 23.1 µM)	16 µg/mL (≈ 46.2 µM)	0.06 µg/mL (≈ 0.173 µM)			0.13 µg/mL (≈ 0.375 µM)		
32 µg/mL (≈ 86.2 µM)	8 µg/mL (≈ 21.5 µM)	125 µg/mL (≈ 337 µM)					C[C@H]1C(SCc2ccccn2)=C(C(=O)O)N2C(=O)[C@H](/C=C/CN=[N+]=[N-])[C@@H]12	0.06 µg/mL (≈ 0.162 µM)	32 µg/mL (≈ 86.2 µM)	21 h	32 µg/mL (≈ 86.2 µM)		8 µg/mL (≈ 21.5 µM)	16 µg/mL (≈ 43.1 µM)	0.03 µg/mL (≈ 0.0808 µM)			0.03 µg/mL (≈ 0.0808 µM)		
2 µg/mL (≈ 5.77 µM)			0.25 µg/mL and 0.56 µg/mL	2 µg/mL (≈ 5.77 µM)	72 h	125 µg/mL (≈ 361 µM)	C=CC(O)[C@H]1C(=O)N2C(C(=O)O)=C(SCc3ccccn3)[C@H](C)[C@H]12 (stereo partly specified)			72 h		125 µg/mL (≈ 361 µM)								

SMILES	MIC (Providencia rettgeri [1]; [10])	MIC (Escherichia coli [4])	MIC (Pseudomonas aeruginosa [9])	MIC (Streptococcus pyogenes)	MIC (Providencia rettgeri [1])	Stability [2]	MIC (Pseudomonas aeruginosa [3])	MIC (Staphylococcus aureus)	MIC (Enterobacter cloacae)	half-life [2]	MIC (Enterococcus faecalis)	MIC (Pseudomonas aeruginosa [3]; [11])	MIC (Proteus vulgaris)	MIC (Klebsiella pneumoniae [5])	MIC (Streptococcus pyogenes; [12])	MIC (Escherichia coli [6])	ED50 (Mus musculus)	MIC (Streptococcus pneumoniae)	MIC (Providencia rettgeri [7])	MIC (Klebsiella pneumoniae [8])
C[C@@H](N)[C@H]1C(=O)N2C(C(=O)O)=C(SCc3cccnc3)[C@H](C)[C@H]12	2 µg/mL (≈ 6 µM)							2 µg/mL (≈ 6 µM)	0.06 µg/mL (≈ 0.18 µM)	3 h	63 µg/mL (≈ 189 µM)	1 µg/mL (≈ 3 µM)	0.016 µg/mL (≈ 0.048 µM)	0.13 µg/mL (≈ 0.39 µM)	4 µg/mL (≈ 12 µM)	0.03 µg/mL (≈ 0.09 µM)	8 mg/kg	4 µg/mL (≈ 12 µM)		
C[C@H]1C(SCc2cccnc2)=C(C(=O)O)N2C(=O)[C@H](CN)[C@@H]12	0.25 µg/mL (≈ 0.783 µM)							0.5 µg/mL (≈ 1.57 µM)	0.016 µg/mL (≈ 0.0501 µM)	1.5 h	125 µg/mL (≈ 391 µM)	1 µg/mL (≈ 3.13 µM)	0.016 µg/mL (≈ 0.0501 µM)	0.03 µg/mL (≈ 0.0939 µM)	0.5 µg/mL (≈ 1.57 µM)	0.008 µg/mL (≈ 0.025 µM)	> 25 mg/kg	0.5 µg/mL (≈ 1.57 µM)		
C[C@@H](O)[C@H]1C(=O)N2C(C(=O)O)=C(SCc3cccnc3)[C@H](C)[C@H]12	16 µg/mL (≈ 47.8 µM)	0.016 µg/mL (≈ 0.0478 µM)						0.016 µg/mL (≈ 0.0478 µM)	0.13 µg/mL (≈ 0.389 µM)	65 h	2 µg/mL (≈ 5.98 µM)	125 µg/mL (≈ 374 µM)	0.03 µg/mL (≈ 0.0897 µM)	0.13 µg/mL (≈ 0.389 µM)	0.016 µg/mL (≈ 0.0478 µM)		17 mg/kg	0.016 µg/mL (≈ 0.0478 µM)		
